The values below come from ChEMBL document CHEMBL1157200, “Carboxymethylated pyridoindole antioxidants as aldose reductase inhibitors: Synthesis, activity, partitioning, and molecular modeling” (Bioorg Med Chem, 2008).

Each structure is given as a SMILES string.

A short description of data set [1]: Lipophilicity in 1-octanol/phosphate buffer at pH 7.4 assessed as distribution ratio by shake flask method. The format is physicochemical. To be noted: octanol/water. The essentials:
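Shake-flask method at room temperature with mutually saturated phases: compound 100 µM final in 0.1 M phosphate buffer pH 7.4 containing 0.15 M KCl, shaken with 1-octanol for 3 h. Phases separated by 1 h centrifugation; both measured by UV spectrophotometry. D is organic/aqueous total concentration; mean ± SD of ≥3 experiments.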

Data set [2] has as its target T1, Aldo-keto reductase family 1 member B1 (Rattus norvegicus, UniProt P07943). The experiment in a line: Inhibition of Wistar rat lens aldose reductase 2 using NADPH as substrate. In outline: (§1)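 Kinetic mode of rat lens ALR2 inhibition from double-reciprocal plots of initial velocity, with D,L-glyceraldehyde or NADPH concentration varied, with or without inhibitor (e.g. 20 µM); NADPH consumption read at 340 nm. Kinetic parameters given as mean ± SD of at least three experiments.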

A short description of data set [3]: Inhibition of Wistar rat kidney aldose reductase 1. In outline:
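ALR1 partially purified from male Wistar rat kidney by ammonium sulfate fractionation and DEAE treatment. NADPH consumption followed at 340 nm with 20 mM D-glucuronate and 0.12 mM NADPH in 0.1 M phosphate pH 7.2 at 37 °C; inhibitor also in blank. IC50 from linear part of semilog curves, ≥4 concentrations spanning 25–75% inhibition.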

The target of data set [4] is T1, Aldo-keto reductase family 1 member B1. In words: Inhibition of Wistar rat lens aldose reductase 2 using D,L-glyceraldehyde as substrate. In outline: as §1
Data set [5] has the same target. The experiment in a line: Inhibition of Wistar rat lens aldose reductase 2. In outline: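 Lens ALR2 partially purified from male Wistar rats (8–9 weeks). Reaction: 4.67 mM D,L-glyceraldehyde, 0.11 mM NADPH, 0.067 M phosphate pH 6.2; started with substrate, NADPH loss at 340 nm read 4 min after 1 min lag at 30 °C. Blank lacks substrate and includes inhibitor. IC50 from semilog curves, ≥4 concentrations giving 25–75% inhibition.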

Data set [6] can be described thus: Dissociation constant, acidic pKa of compound. The format is physicochemical. In outline: (§2)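 Potentiometric titration with glass/saturated calomel electrodes: compound about 2 mM in water, acidified with 0.1 M HCl to pH about 1.8, titrated with 0.1 M NaOH at 22 °C ± 1 °C, ionic strength held at 0.1 M with KCl.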
Data set [7] is described as follows: Dissociation constant, basic pKa of compound. In kind it is physicochemical. In outline:
as §2

Data set [8] can be described thus: Antioxidant activity assessed as inhibition of AAPH-induced peroxidation of DOPC liposome after 80 mins by thiocyanate method. The format is functional. The essentials: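 DOPC unilamellar liposomes (0.8 mM final) in 20 mM phosphate buffer pH 7.4 with AAPH initiator (10 mM final) and varying test concentrations at 50 °C. Aliquots extracted with ice-cold CHCl3/MeOH (2:1) containing BHT; lipid hydroperoxides measured by thiocyanate method, absorbance at 500 nm. IC50 taken at 80 min.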

Consider `O=C([O-])Cc1ccc2[nH]c3c(c2c1)CN(CCc1ccccc1)CC3.[K+]`, for which the D in data set [1] is 0.51. For the same compound, the Ki – broadly, the dissociation constant of the complex between target and ligand, obtained from inhibition or displacement – was 10.5 µM in data set [2] and 17.7 µM in data set [4]. Moreover, the half-inhibitory concentration (IC50) – broadly, the concentration needed to halve the response being measured – was determined as 603 µM in data set [3] and 16.7 µM in data set [5].

For `CN1CCc2[nH]c3ccc(CC(=O)[O-])cc3c2C1.[K+]`, the D in data set [1] amounted to 0.13. The IC50 worked out at 3080 µM in data set [3] and 54 µM in data set [5].

Turning to `O=C([O-])Cc1ccc2[nH]c3c(c2c1)CN(Cc1ccccc1)CC3.[K+]`, the D in data set [1] is recorded as 0.35. Also, the Ki was 11 µM in data set [2] and 17.9 µM in data set [4]. Besides, the values for the concentration for half-maximal inhibition (IC50) in data set [3] and in data set [5] were 328 µM and 18.2 µM, respectively. The results for the pKa in data set [6] and in data set [7] were 4.34 and 8.65, respectively.

Take `CN1CC[C@@H]2Nc3ccc(CC(=O)[O-])cc3[C@@H]2C1.[K+]` (racemic): the D in data set [1] is on record as under 0.1. In data set [5], this compound returned an IC50 of 381 µM.

As to `O=C([O-])Cc1ccc2c(c1)[C@@H]1CN(Cc3ccccc3)CC[C@@H]1N2.[Na+]` (racemic), the D in data set [1] came out at 0.2. The IC50 in data set [3] was over 3000 µM; in data set [8], 75.6 µM; in data set [5], 266 µM.

On to `Cc1ccc2[nH]c3c(c2c1)CN(C)CC3` [DEHYDROSTOBADINE], for which the D in data set [1] is recorded as 6. The IC50 is 72.7 µM in data set [8] and over 1000 µM in data set [5].

Take `Cc1ccc2c(c1)[C@H]1CN(C)CC[C@H]1N2` [STOBADINE]: in data set [1], the D came out at 2.5. The IC50 in data set [8] is 25.3 µM; in data set [5] it was over 1000 µM.

For the compound `Cc1c(C)c2c(c(C)c1O)CCC(C)(C(=O)O)O2` (stereo not given) [TROLOX], in data set [8], the IC50 stood at 93.5 µM.

The compound `CCCC(CCC)C(=O)O` [VALPROIC ACID] gave an IC50 in data set [3] of 56.1 µM.

As to `O=C(O)Cc1nn(Cc2nc3cc(C(F)(F)F)ccc3s2)c(=O)c2ccccc12` [ZOPOLRESTAT], half-maximal inhibition in data set [5] (IC50) required 0.005 µM.
